High-throughput results: PubChem BioAssay, several laboratories
Rows were chosen to be rich in hits. Some 3.4% of all compounds tested hit in one or more screens of this group.
MEKK2 WT-MEK5 = modulators of MEK5 binding to wildtype MEKK2, primary screen, biochemical, multiplex bead flow cytometry, Alexa488-MEK5. Alexa488-MEK5 binding to MEKK2 WT; actives lie on both sides. binding response (% of control), % at 10 µM. Mitogen-activated protein kinase kinase kinase 2 (Homo sapiens), Q9Y2U5. 290,000 tested, 1.1% active; in the data active means binding response below about 67% or above about 130%
MEKK3 PB1 HTS = modulators of MEKK3-MEK5 PB1 binding, primary screen, biochemical, wildtype MEKK3, multiplex bead flow cytometry, Alexa488-MEK5 | bead-based flow cytometry, Alexa488-MEK5 binding to MEKK3; actives lie on both sides; 0 = blocked by unlabeled MEK5, 100 = vehicle | 290,000 tested, 1.4% active | binding response (% of control), % at 10 µM | AID 1529, 2009;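 active means binding response more than 3 SD above or below the average of its plate-row segment, actives on both sides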;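 further: Alexa488 bead fluorescence after subtracting the streptavidin-only scavenger bead signal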
Target sequence (Q99759 whole entry, looked up): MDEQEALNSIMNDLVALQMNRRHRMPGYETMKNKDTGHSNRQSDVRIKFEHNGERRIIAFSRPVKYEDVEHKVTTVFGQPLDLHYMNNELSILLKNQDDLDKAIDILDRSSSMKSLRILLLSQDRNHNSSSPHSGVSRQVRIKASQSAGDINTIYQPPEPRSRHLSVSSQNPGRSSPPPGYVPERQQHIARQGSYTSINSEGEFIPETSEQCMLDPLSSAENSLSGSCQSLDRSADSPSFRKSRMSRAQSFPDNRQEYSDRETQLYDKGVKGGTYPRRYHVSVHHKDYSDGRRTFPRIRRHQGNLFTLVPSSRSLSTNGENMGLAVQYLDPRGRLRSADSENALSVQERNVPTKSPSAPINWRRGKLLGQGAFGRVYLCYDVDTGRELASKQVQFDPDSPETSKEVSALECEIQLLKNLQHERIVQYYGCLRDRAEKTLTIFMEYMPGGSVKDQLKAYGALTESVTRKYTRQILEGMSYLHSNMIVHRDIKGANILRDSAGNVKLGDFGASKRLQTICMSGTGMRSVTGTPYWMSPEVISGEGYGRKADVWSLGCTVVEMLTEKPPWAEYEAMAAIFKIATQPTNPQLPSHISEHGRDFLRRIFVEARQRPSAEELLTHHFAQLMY
VIM-2 inhibitor = VIM-2 metallo-beta-lactamase inhibitors, primary screen, biochemical, epi-absorbance readout, Pseudomonas aeruginosa enzyme; purified VIM-2, nitrocefin hydrolysis, epi-absorbance fluorescence; inhibition, % at 5.6 µM; 290,000 tested, 0.89% active; AID 1527, 2009;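 active means inhibition above the mean of all tested compounds plus 3 SD, cutoff set per screening run, cut at about 7.5% in these data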;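 further: red hydrolysis product quenches plate fluorescence so inhibitors raise well fluorescence; 0% = enzyme with DMSO and 100% = DMSO without enzyme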
MEKK2 mut-MEK5 = MEK5 binding signal on mutant MEKK2 PB1, primary screen, biochemical, multiplex bead flow cytometry, Alexa488-MEK5; Alexa488-MEK5 binding to MEKK2 mutant; 290,000 tested, 0.35% active; percent response, % at 10 µM; in the data active means percent response above about 24%, passing the limit was not always enough
IMP-1 inhibitor = IMP-1 metallo-beta-lactamase inhibitors, primary screen, biochemical, epi-absorbance readout, Pseudomonas aeruginosa enzyme; inhibition, % at 5.6 µM; AID 1556, 2009; 290,000 tested, 0.45% active; purified IMP-1, nitrocefin hydrolysis, epi-absorbance fluorescence;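 active means inhibition above the mean plus 3 SD of all compounds in the same screening run, cut at about 4.5% in these data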;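 further: 0% = IMP-1 with DMSO and 100% = DMSO wells lacking enzyme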
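assay system = purified recombinant IMP-1 metallo-beta-lactamase enzyme | schedule = 15 min preincubation plus 25 min reaction at 25 °C | signal = Epi-absorbance fluorescence, 480 nm excitation, 530 nm emission | read-out basis = percent inhibition from optical density relative to buffer-blank wells | controls = IMP-1 with DMSO as 0%, enzyme-free DMSO as 100%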
The depositor's hits bear a star; . = not tested or not shown; [ ] = remark or other dose.

SMILES | MEKK2 WT-MEK5 | MEKK3 PB1 HTS | VIM-2 inhibitor | MEKK2 mut-MEK5 | IMP-1 inhibitor
Cc1cc(OCC(=O)NC2CC2)c2c(C)c(C)c(=O)oc2c1 | 103.0 | 100.0 | 5.7 | -5.0 | -1.4
COc1ccc(CNCCC(c2ccc(F)cc2)c2ccc(OC(C)C)cc2)cc1OC (stereo not drawn) | 82.0 | 71.0 | 0.1 | -5.0 | -1.9
COc1ccc(/C=C/c2nc(C#N)c(NCCN(C)C)o2)cc1OC | 103.0 | 100.0 | 10.5* | 1.0 | -3.0
Cc1ccc(NC(=O)CNCc2ccc(Cl)cc2Cl)cc1S(=O)(=O)N(C)C | 105.0 | 103.0 | 1.0 | -1.0 | -0.3
Cc1ccc(S(=O)(=O)N/N=C/c2cccc(OC3CSC3)c2)cc1 | 110.0 | 111.0 | -6.0 | 5.0 | -5.3
COc1ccccc1NC(=O)C(CC=C(Cl)Cl)C(C)=O (stereo not drawn) | 104.0 | 100.0 | 1.3 | 2.0 | -0.3
Cc1ccc(NC(=S)N2CCN(CCN3C(=O)c4cccc5cccc(c45)C3=O)CC2)cc1 | 98.0 | 99.0 | 8.1* | 1.0 | -6.8
CN1CCN(C(=O)CCN2C(=O)/C(=C/c3cccc(Br)c3)SC2=S)CC1 | 104.0 | 101.0 | 1.0 | 3.0 | 5.5*
CC(=O)Nc1cccc2c1C(=O)N(c1ccc(OC(C)=O)cc1)C2=O | 90.0 | 99.0 | -3.6 | -4.0 | -2.6
Cc1cc(C)c2sc(C)[n+](CCCS(=O)(=O)[O-])c2c1 | 99.0 | 104.0 | -5.0 | 4.0 | -4.1
CSc1ccc(S(=O)(=O)Nc2ccc3c(c2)NC(=O)CC3)cc1 | 96.0 | 96.0 | 0.0 | -2.0 | -3.0
N#C/C(=C/c1ccc(N2CCCCC2)o1)C(=O)Nc1ccc(Cl)cc1 | 88.0 | 93.0 | 5.0 | 4.0 | 2.0
O=C(O)C1C2CCC(CC2)C1C(=O)N1CCN(Cc2ccc(F)cc2)CC1 (stereo not drawn) | 103.0 | 100.0 | -0.1 | 1.0 | 15.2*
CSc1ccccc1NC(=O)CN(C)CC(=O)Nc1ccc(N2CCOCC2)cc1 | 91.0 | 101.0 | -2.3 | -13.0 | -2.5
COc1ccc(-c2nc(CS(=O)(=O)CC(=O)NCCc3ccc(C)cc3)c(C)o2)cc1 | 102.0 | 102.0 | -1.4 | 0.0 | 6.2*
Nc1nc(N)nc(-c2ccccn2)n1 | 102.0 | 100.0 | -1.6 | 2.0 | -10.3
O=C(CN1CCN(CCN2C(=O)c3cccc4cccc(c34)C2=O)CC1)c1ccc(F)cc1 | 111.0 | 104.0 | 8.9* | 7.0 | -2.7
COc1ccc(Nc2cc(C)nc3ncnn23)c(OC)c1 | 97.0 | 94.0 | 5.7 | -2.0 | -1.6
Cc1nnc(N2CCOCC2)c2nn(-c3cccc(Cl)c3)c(C)c12 | 80.0 | 122.0 | 0.2 | 85.0* | -2.9
CC(C)C(=O)Nc1cccc(-c2cnc3ccccc3n2)c1 | 93.0 | 92.0 | -2.8 | -10.0 | -4.4
OCCN1CCN(C(c2cccs2)c2ccc3cccnc3c2O)CC1 (stereo not drawn) | 68.0*[inhibitor] | 97.0 | 0.6 | -11.0 | -1.0
Cc1c(C=O)c2ccccn2c1C(=O)c1cccs1 | 91.0 | 96.0 | 8.3* | -4.0 | -1.9
O=C(Nc1ccc(F)cc1F)Nc1csc2ccccc12 | 102.0 | 104.0 | -1.6 | 1.0 | -2.0
CCOC(=O)c1c(NC(=O)c2cccs2)sc2c1CCC2 | 92.0 | 88.0 | . | -1.0 | .
O=C(COc1ccc2c(-c3ccccc3)cc(=O)oc2c1)NCc1cccs1 | 4.0* | 93.0 | -1.1 | 5.0 | -1.5
SMILES | MEKK2 WT-MEK5 | MEKK3 PB1 HTS | VIM-2 inhibitor | MEKK2 mut-MEK5 | IMP-1 inhibitor
On1c(-c2ccccc2)nc2ccc(Cl)cc21 | 100.0 | 99.0 | -5.1 | 0.0 | 5.2*
Cc1cc(C)cc(N2C(=O)CC(N(C(=O)c3ccco3)c3cc(C)cc(C)c3)C2=O)c1 (stereo not drawn) | 94.0 | 98.0 | -4.3 | -5.0 | -3.6
CCN(CC)S(=O)(=O)c1cccc(C(=O)NCc2ccccc2)c1 | 94.0 | 94.0 | -1.4 | -10.0 | -0.9
COc1ccc(C2CC(c3ccc(C)o3)=NN2C(C)=O)cc1 (stereo not drawn) | 99.0 | 102.0 | 1.6 | -1.0 | 0.2
Cc1nnc(-n2ncc(C#N)c2N)c2nn(-c3cccc(Cl)c3)c(C)c12 | 97.0 | 95.0 | -3.0 | 2.0 | 0.1
Cc1ccccc1NC(=O)c1cc(N)ccc1N1CCCCC1 | 98.0 | 100.0 | -5.9 | 4.0 | -3.9
CCN(CC)S(=O)(=O)c1cccc(-c2nnc(SCC(=O)N3CCC(C(=O)O)CC3)n2N)c1 | . | . | -0.9 | . | -1.7
CC1CC(C)CN(CCCNC(=O)c2cc3c(=O)[nH]c4ccccc4c3n2C)C1 (stereo not drawn) | 114.0 | 108.0 | 12.1* | 15.0 | -1.6
COc1cc(C(=O)N/N=C(\c2ccccc2)c2ccccn2)cc(OC)c1OC | 106.0 | 134.0* | -2.6 | 0.0 | -4.9
CN(CCCNC(=O)c1cc2c(=O)[nH]c3ccccc3c2n1C)Cc1ccccc1 | 119.0 | 102.0 | 8.1* | 10.0 | -0.7
CCc1cc2c(=O)n(Cc3ccccc3)c(SC3CCOC3=O)nc2s1 (stereo not drawn) | 94.0 | 100.0 | -1.0 | -7.0 | -3.2
COc1ccc(NC(=O)CN2CCC(NC(=O)C3CCCCC3)CC2)cc1 | 106.0 | 105.0 | -2.8 | 3.0 | 1.2
COc1cc(C(=O)Nc2ccc(O)cc2)ccc1OC(C)=O | 104.0 | 101.0 | -1.8 | 1.0 | -4.0
FC(F)(F)c1cc(Cl)c2nnc(-c3ccccn3)n2c1 | 104.0 | 99.0 | 8.1* | 4.0 | -4.4
O=C(Nc1ccccc1N1CCOCC1)c1cccnc1Cl | 75.0 | 75.0 | 1.4 | -25.0 | 47.2*
O=C(Nc1ccccc1)Nc1nnc(-c2ccccc2)o1 | 104.0 | 102.0 | -1.5 | -3.0 | -2.5
C[C@@H]1CN(c2c(F)c(N)c3c(=O)c(C(=O)O)cn(C4CC4)c3c2F)C[C@H](C)N1 | 88.0 | 85.0 | 8.4* | -7.0 | -1.4
CC(NC(=O)Cc1ccc(-c2ccccc2)cc1)c1ccccc1 (stereo not drawn) | 94.0 | 93.0 | 0.1 | -5.0 | 5.0*
COc1ccc(-c2cn3c(C)c(C(=O)Nc4cccc(C)n4)sc3n2)cc1 | 99.0 | 104.0 | 0.7 | 2.0 | -2.2
CCOc1cc(C(C(=O)NCC2CCCO2)N(C(=O)Cn2nnc3ccccc32)c2ccccc2C)ccc1O (stereo not drawn) | 105.0 | 102.0 | -1.2 | -1.0 | -1.2
O=C(NCCO)c1cccc2c1C(=O)c1ccccc1-2 | 98.0 | 93.0 | 7.9* | -4.0 | -2.1
O=C(CCCOc1ccc(Cl)cc1Cl)N/N=C/c1ccccc1 | 105.0 | 125.0 | 0.6 | -1.0 | -0.6
